Only a selection was taken, and hits are over-represented in it overall.
INS-1E rescue – preserves ATP levels in cytokine-treated INS-1E cells | INS-1E cytokine-induced death, ATP luminescence, 48 h; normalised: neutral wells 0, positive control 100 | protection from cytokine-induced ATP loss, % at 10 µM | 20,000 tested, 0.1% active | AID 488910;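 active means mean replicate protection from cytokine-induced ATP loss at least 50% and at least 75% of replicates each reaching 50%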
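Assay system – rat INS-1E insulinoma cell line · Quantity – 8000 cells per well · Buffer or medium – RPMI without phenol red, 5% FBS · Schedule – 48 h co-treatment, 10 min post-lysis read · Technique – luminescent ATP assay (CellTiter-Glo)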
T cruzi HTS – intracellular Trypanosoma cruzi inhibition; 22,000 tested, 4.9% active; AID 651903; activity score (inhibition), % at 5.01 µM; intracellular Trypanosoma cruzi in host cells, plate reader; in the data active means activity score above about 55%;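 further: parasites and compound incubated about four days before reading; 0% = median of neutral control wells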
A1 apoptosis 2 – blocks A1, raising caspase activity; MEF A1-2A-BIM cells, caspase-Glo luminescence, 3 h; percent of clofoctol response, DMSO zero; caspase activation, % (concentration not given with the values); 24,000 tested, under 10 active; in the data active means caspase activation above about 5.9%
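System: mouse embryonic fibroblasts co-expressing A1 and BIM (A1-2A-BIM), primed for A1 dependence; amount: 2500 cells/well; doses: 50 nL pinned compound; schedule: cells settled overnight, compound exposure 3 h at 37 °C, 5% CO2; detection: Caspase-Glo 3/7 luminescence, 1 h at room temperature; read-out: Caspase-3/7 activation, seen as rise in luminescence signal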
Starred values were filed as active, the others as inactive; u = inconclusive; x = not tested or not shown.

SMILES	INS-1E rescue	T cruzi HTS	A1 apoptosis 2
C=CCOC(=O)C(=O)/C=C/C(C)(C)C	x	x	0
COc1ccc(/C=N/NC(=O)CCCCCC(=O)Nc2ccccc2O)c(OC)c1	19	-11	0
Cc1ccc(S(=O)(=O)N(C)C[C@H]2Oc3ccc(NC(=O)Nc4cccc5ccccc45)cc3CC(=O)N([C@@H](C)CO)C[C@H]2C)cc1	-5	67*	2
Cc1ccc(S(=O)(=O)Nc2cccc3c2O[C@@H](CN(C)Cc2ccc(-c4ccccc4)cc2)[C@@H](C)CN([C@@H](C)CO)C3=O)cc1	-67	74*	x
C[C@@H]1CCCCO[C@@H](CN(C)Cc2ccc(Cl)c(Cl)c2)[C@@H](C)CN([C@H](C)CO)C(=O)c2cc(NS(=O)(=O)c3ccc(F)cc3)ccc2O1	-53	56*	0
COc1cc(O)cc(OC)c1/C=N/NC(=O)CCCCCC(=O)Nc1ccccc1O	6	-7	1
C[C@H](CO)N1C[C@H](C)[C@H](CN(C)S(=O)(=O)c2ccccc2)Oc2ncc(C#Cc3ccc(F)cc3)cc2C1=O	x	52	0
C=CCOC(=O)[C@H]1[C@@H]2C(=O)O[C@@H](c3ccccc3)[C@@H](c3ccccc3)N2[C@@H](c2ccc(OCCOC(=O)[C@H]3C[C@H]4C(=O)N[C@@H](CCCCNC(C)=O)C(=O)N4[C@H]3c3ccc(O)cc3)cc2)[C@]12C(=O)Nc1ccccc12	x	x	-1
C[C@@H]1CCCCO[C@H](CN(C)Cc2ccc(Cl)c(Cl)c2)[C@@H](C)CN([C@@H](C)CO)C(=O)c2cc(NS(=O)(=O)c3ccc(Cl)cc3)ccc2O1	x	x	1
O=C(N/N=C/c1ccccc1Br)c1ccccc1O	4	-22	-10
O=C(NO)c1cccc(C(=O)N/N=C/c2cc(Br)cc([N+](=O)[O-])c2O)c1	-29	6	1
C[C@@H]1CN([C@H](C)CO)C(=O)CCCn2nncc2CO[C@@H]1CN(C)S(=O)(=O)c1ccc(Oc2ccccc2)cc1	-2	26	1
C[C@@H]1CN([C@@H](C)CO)C(=O)Cc2cc(NS(=O)(=O)c3ccc(F)cc3)ccc2O[C@@H]1CN(C)Cc1ccc(C(F)(F)F)cc1	-41	u	-1
C[C@@H]1CN([C@H](C)CO)C(=O)c2cccc(NC(=O)NC3CCCCC3)c2O[C@@H]1CN(C)Cc1ccc(Oc2ccccc2)cc1	-55	64*	-1
O=C(CCCCCC(=O)N/N=C/c1ccncc1Br)NO	x	x	0
COC(=O)C(CC#Cc1ccc2c(c1)[C@]1(C(=O)N2)[C@H](c2ccccc2OCCO)N2[C@H](c3ccccc3)[C@H](c3ccccc3)OC(=O)[C@H]2[C@@H]1C(=O)O)C(=O)OC	x	x	1
O=C(CCCCCC(=O)N/N=C/CCC1CCCCC1)NO	x	x	1
O=C1C[C@@](C(=O)NCc2ccccc2)(c2ccc([N+](=O)[O-])cc2)[C@@H](c2ccc(CO)cc2)N1C1CCCCC1	x	x	0
C[C@H](CO)N1C[C@H](C)[C@H](CN(C)C(=O)NC2CCCCC2)Oc2ncc(-c3cccc(C(F)(F)F)c3)cc2C1=O	x	u	7.1*
COc1ccc(C#Cc2ccc3c(c2)[C@]2(C(=O)N3)[C@H](C(=O)O)[C@H]3C(=O)O[C@H](c4ccccc4)[C@H](c4ccccc4)N3[C@@H]2c2ccc(OCCO)cc2)cc1	x	x	-1
C[C@@H]1CN([C@H](C)CO)C(=O)Cc2cc(NC(=O)C3CCCCC3)ccc2O[C@@H]1CN(C)Cc1ccc(C(=O)Nc2ccccc2N)cc1	-13	54	x
Cc1ccc(S(=O)(=O)Nc2ccc3c(c2)CC(=O)N([C@H](C)CO)C[C@@H](C)[C@@H](CN(C)S(=O)(=O)c2ccc(C)cc2)O3)cc1	-7	78*	x
Cc1ccsc1/C=N/NC(=O)c1ccc(C(=O)NO)cc1	-4	1	-1
O=C(NO)c1cccc(C(=O)N/N=C/c2ccccn2)c1	3	-12	0
O=C(CCCCCCC(=O)Nc1ccccc1O)N/N=C/c1ccc(O)c(O)c1O	23	51	x
SMILES	INS-1E rescue	T cruzi HTS	A1 apoptosis 2
C[C@@H]1CN([C@@H](C)CO)C(=O)c2cccc(NC(=O)Nc3ccc(C(F)(F)F)cc3)c2O[C@H]1CN(C)Cc1ccc(C(=O)Nc2ccccc2N)cc1	-26	u	0
C[C@@H]1CN([C@H](C)CO)C(=O)c2cc(NC(=O)Nc3ccc4c(c3)OCO4)ccc2O[C@@H]1CN(C)Cc1ccc(-c2ccccc2)cc1	-25	88*	0
Cc1ccc(S(=O)(=O)N(C)C[C@@H]2Oc3ccc(NC(=O)Nc4cccc5ccccc45)cc3CC(=O)N([C@@H](C)CO)C[C@@H]2C)cc1	-15	-6	x
O=C(NO)c1cccc(C(=O)N/N=C/c2cccc(B(O)O)c2)c1	3	-22	0
C[C@H](CO)N1C[C@H](C)[C@H](CN(C)C(=O)Nc2ccc3c(c2)OCO3)Oc2ncc(C#Cc3ccccc3)cc2C1=O	x	69*	1
O=C(NO)c1cccc(C(=O)N/N=C/c2cccc(Br)c2)c1	-9	1	0
COc1cc(/C=N/NC(=O)c2ccc(C(=O)NO)cc2)c(Br)cc1O	25	3	-5
C[C@@H]1CN([C@H](C)CO)C(=O)Cc2cc(NS(=O)(=O)c3ccc(Cl)cc3)ccc2O[C@@H]1CN(C)Cc1ccc(C(F)(F)F)cc1	-19	54	0
Cc1ccc(S(=O)(=O)N(C)C[C@H]2Oc3ccc(NS(=O)(=O)c4ccccc4)cc3CC(=O)N([C@H](C)CO)C[C@H]2C)cc1	1	67*	-1
C[C@H]1CN([C@@H](C)CO)C(=O)c2cc(NC(=O)Nc3cccc4ccccc34)ccc2O[C@H]1CN(C)Cc1ccc(Cl)c(Cl)c1	x	48	-1
C[C@H]1CN([C@@H](C)CO)C(=O)c2cc(NS(=O)(=O)c3ccc(Cl)cc3)ccc2O[C@H]1CN(C)S(=O)(=O)c1ccc(Cl)cc1	x	44*	x
C[C@H]1CN([C@@H](C)CO)C(=O)Cc2cc(NC(=O)Nc3ccc4c(c3)OCO4)ccc2O[C@H]1CN(C)Cc1ccccc1	-6	5	x
C[C@@H]1CN([C@H](C)CO)C(=O)c2cc(NC(=O)Nc3ccc(C(F)(F)F)cc3)ccc2O[C@@H]1CN(C)S(=O)(=O)c1ccccc1	-1	11	1
COc1ccc(S(=O)(=O)Nc2ccc3c(c2)CC(=O)N([C@@H](C)CO)C[C@H](C)[C@H](CN(C)Cc2ccc(Cl)c(Cl)c2)O3)cc1	-21	73*	x
COc1ccc(S(=O)(=O)Nc2ccc3c(c2)CC(=O)N([C@@H](C)CO)C[C@@H](C)[C@@H](CN(C)Cc2ccc(Cl)c(Cl)c2)O3)cc1	-39	63*	x
C[C@H]1CN([C@@H](C)CO)C(=O)Cc2cc(NC(=O)CCC(F)(F)F)ccc2O[C@@H]1CN(C)Cc1ccc(Oc2ccccc2)cc1	-11	59*	-1
C[C@H]1CN([C@@H](C)CO)C(=O)c2cccc(NC(=O)c3ccncc3)c2O[C@@H]1CN(C)Cc1ccccc1	6	81*	x
